The source of these data is ChEMBL document CHEMBL3102834, “Discovery of 5-substituted pyrrolo[2,3-d]pyrimidine antifolates as dual-acting inhibitors of glycinamide ribonucleotide formyltransferase and 5-aminoimidazole-4-carboxamide ribonucleotide formyltransferase in de novo purine nucleotide biosynthesis: implications of inhibiting …” (J Med Chem, 2013).

Active and inactive are the calls of the source. The rule behind the calls is not given here.

Assay [1] has as its target Bifunctional purine biosynthesis protein ATIC (Homo sapiens) (UniProt P31939). The assay is described as follows: Inhibition of AICARFTase in human KB cells assessed as accumulation of ZMP at 1 uM after 48 hrs by HPLC analysis. It counts as cell-based. The essentials:
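KB cells were treated with 1 μM drug for 48 h in FF-RPMI/10% DFBS with 2 nM LCV. Metabolites were extracted with 5% TCA and then ether. They were separated by SAX ion-exchange HPLC using an NH4H2PO4 gradient (5 mM pH 2.8 to 750 mM pH 3.9) over 25 min with detection at 280 nm. ZMP was quantified against a standard curve with an AraCMP internal control; three experiments.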

Assay [2] is described as follows: Cytotoxicity against chinese hamster R2(VC) cells after 96 hrs by CellTitre-Blue fluorescence assay. It counts as functional, cell-based. Particulars: Cricetulus griseus. The procedure, abridged: (§1)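 CHO sublines were grown in FF-RPMI/DFBS; transfectants were maintained with G418. Cells were exposed to antifolate (0–1 μM) for 96 h at 37 °C with 2 nM LCV (RT16) or 25 nM LCV (R2/PCFT4). PC43-10 cells were grown in standard RPMI1640/DFBS instead. FRα specificity was tested by adding 200 nM folic acid. Viable cells were read by CellTiter-Blue fluorescence (ex 560/em 590), and IC50 was taken from dose–response curves; means of 3–10 experiments.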

Assay [3] in a line: Cytotoxicity against chinese hamster PC43-10 cells expressing human RFC after 96 hrs by CellTitre-Blue fluorescence assay. It counts as functional, cell-based. Particulars: Cricetulus griseus, PC43-10, 96 h. The essentials: as §1
The subject of assay [4] is KB. The assay is described as follows: Induction of apoptosis in human KB cells assessed as early apoptotic cells at 1 uM after 96 hrs by Annexin V-FITC/7-AAD staining-based flow cytometry (reference value: 0.485%). It counts as functional. In general terms: In flow cytometry, cells or beads pass a laser one at a time.
The test system of assay [5] is KB. In words: Cytotoxicity against human KB cells expressing human RFC/FRalpha/PCFT after 96 hrs by CellTitre-Blue fluorescence assay in presence of AICA. It counts as functional, cell-based. The procedure, abridged: (§2)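 KB cells were grown in FF-RPMI with DFBS and 2 nM LCV, exposed to antifolate (0–1 μM) for 96 h at 37 °C, and read by CellTiter-Blue fluorescence. IC50 was taken from dose–response curves relative to untreated cells. Protection arms added adenosine 60 μM, thymidine 10 μM, AICA 320 μM, or folic acid 200 nM. Means of 3–10 experiments.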

The subject of assay [6] is KB. In words: Cell cycle arrest in human KB cells assessed as accumulation at G1/G0 phase at 1 uM after 96 hrs by propidium iodide staining-based flow cytometry (reference value: 67.4%). It counts as functional.
In assay [7] the test system is KB. The assay is described as follows: Cytotoxicity against human KB cells expressing human RFC/FRalpha/PCFT after 96 hrs by CellTitre-Blue fluorescence assay in presence of folic acid. It counts as functional, cell-based. The essentials:
as §2

In assay [8] the target is T1, Reduced folate transporter (Homo sapiens) (UniProt P41440).
T1 sequence (whole entry): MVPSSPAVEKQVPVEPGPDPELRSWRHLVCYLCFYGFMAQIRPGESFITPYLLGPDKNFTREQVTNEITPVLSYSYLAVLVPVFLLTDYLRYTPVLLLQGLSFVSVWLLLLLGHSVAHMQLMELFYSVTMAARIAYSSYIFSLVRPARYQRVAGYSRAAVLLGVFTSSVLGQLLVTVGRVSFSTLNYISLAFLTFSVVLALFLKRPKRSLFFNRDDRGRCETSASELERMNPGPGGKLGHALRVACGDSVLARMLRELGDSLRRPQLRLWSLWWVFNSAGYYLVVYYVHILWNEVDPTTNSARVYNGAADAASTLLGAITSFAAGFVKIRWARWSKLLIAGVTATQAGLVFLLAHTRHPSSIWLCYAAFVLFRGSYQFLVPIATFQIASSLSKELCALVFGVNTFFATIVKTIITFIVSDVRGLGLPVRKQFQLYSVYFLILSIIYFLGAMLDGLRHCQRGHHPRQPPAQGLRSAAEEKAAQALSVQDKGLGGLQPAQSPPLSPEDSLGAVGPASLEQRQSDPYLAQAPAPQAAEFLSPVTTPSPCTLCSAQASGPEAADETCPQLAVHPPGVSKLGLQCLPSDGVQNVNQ
In words: Inhibition of human RFC expressed in chinese hamster PC43-10 cells assessed as reduction of [3H]MTX uptake at 10 uM after 48 hrs by scintillation counting analysis relative to control. It counts as cell-based. The procedure, abridged: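 PC43-10 CHO cells expressing human RFC (~1.5 × 10^6) were seeded 48 h before assay. Uptake of 0.5 μM [3H]MTX was run in Hank's balanced salts for 2 min at 37 °C, with or without 10 μM unlabelled inhibitor, and stopped with ice-cold PBS. Cells were dissolved in 0.5 N NaOH, counted by scintillation and normalised to Folin-phenol protein (pmol/mg). RFC-null R2 cells gave baseline. Three experiments.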

The test system of assay [9] is KB. The assay is described as follows: Cell cycle arrest in human KB cells after 48 hrs by propidium iodide staining-based flow cytometry. It counts as functional. The procedure, abridged: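 KB cells exposed to 1 μM drug for 48 h in FF-RPMI with 10% DFBS and 2 nM LCV, harvested by trypsin and fixed in ice-cold ethanol. Stained with 50 μg/mL PI plus 100 μg/mL RNase for at least 20 min at room temperature in the dark. Flow cytometry counted at least 10 000 events. G1/G0, S, G2/M and sub-G1 fractions were fitted by Watson Pragmatic model.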

The subject of assay [10] is KB. The assay is described as follows: Cytotoxicity against human KB cells expressing human RFC/FRalpha/PCFT after 96 hrs by CellTitre-Blue fluorescence assay. It counts as functional, cell-based. The procedure, abridged: as §2
Assay [11] concerns KB. The assay is described as follows: Cell cycle arrest in human KB cells assessed as accumulation at S phase at 1 uM after 96 hrs by propidium iodide staining-based flow cytometry (reference value: 15.9%). It counts as functional.
Assay [12] in a line: (§3) Inhibition of GARFTase in human KB cells assessed as incorporation of [14C]-glycine into [14C]-formyl GAR incubated 30 mins prior to [14C]-glycine addition measured after 16 hrs by radiometric assay in presence of azaserin. It counts as cell-based. The procedure, abridged:
(§4)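 KB cells were preincubated 1 h in folate- and glutamine-free medium with 2 nM LCV and a range of drug concentrations. Azaserine (4 μM final) was added for 30 min, then 2 mM glutamine and [14C(U)]glycine (0.1 mCi/L) for 16 h at 37 °C. TCA extracts were ether-washed and run on AG1×8 anion exchange. [14C]formyl GAR was measured per mg protein, and IC50 was set against DMSO controls; three experiments.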

For assay [13], the system named is KB. Described as §3. It counts as cell-based. The essentials:
as §4

Assay [14] deals with KB. In words: Induction of apoptosis in human KB cells assessed as viable cells at 1 uM after 96 hrs by Annexin V-FITC/7-AAD staining-based flow cytometry (RVB = 89.6%). It counts as functional. The note with it: read-out: Activity.
The subject of assay [15] is KB. In words: Cytotoxicity against human KB cells expressing human RFC/FRalpha/PCFT after 96 hrs by CellTitre-Blue fluorescence assay in presence of adenosine. It counts as functional, cell-based. The essentials: as §2
Assay [16] has as its system KB. The assay is described as follows: Cell cycle arrest in human KB cells assessed as accumulation at G2/M phase at 1 uM after 96 hrs by propidium iodide staining-based flow cytometry (reference value: 13.2%). It counts as functional.
For assay [17], the system named is KB. The assay is described as follows: Induction of apoptosis in human KB cells assessed as late apoptotic cells at 1 uM after 96 hrs by Annexin V-FITC/7-AAD staining-based flow cytometry (reference value: 2.09%). It counts as functional.
For the next assay, the system named is R2. The assay is described as follows: Cytotoxicity against chinese hamster R2 cells expressing human PCFT4 after 96 hrs by CellTitre-Blue fluorescence assay. The note with it: R2, 96 h. It counts as functional, cell-based, Cricetulus griseus.

Chain of Bifunctional purine biosynthesis protein ATIC (Homo sapiens) (P31939 whole entry, looked up): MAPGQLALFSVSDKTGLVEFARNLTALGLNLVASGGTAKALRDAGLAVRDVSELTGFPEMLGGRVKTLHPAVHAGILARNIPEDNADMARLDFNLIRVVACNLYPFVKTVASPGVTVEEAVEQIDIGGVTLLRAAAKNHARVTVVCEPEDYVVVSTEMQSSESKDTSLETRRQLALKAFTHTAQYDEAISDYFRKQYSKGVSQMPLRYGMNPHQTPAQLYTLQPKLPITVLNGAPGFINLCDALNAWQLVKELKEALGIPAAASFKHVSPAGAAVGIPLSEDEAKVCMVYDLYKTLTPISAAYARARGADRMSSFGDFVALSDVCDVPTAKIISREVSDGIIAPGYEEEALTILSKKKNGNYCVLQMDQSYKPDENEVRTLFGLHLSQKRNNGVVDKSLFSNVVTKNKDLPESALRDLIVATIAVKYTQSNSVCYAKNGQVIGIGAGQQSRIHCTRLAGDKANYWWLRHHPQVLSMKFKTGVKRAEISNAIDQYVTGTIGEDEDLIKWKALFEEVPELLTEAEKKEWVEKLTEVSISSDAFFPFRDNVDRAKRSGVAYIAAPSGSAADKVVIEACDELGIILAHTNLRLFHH

In general, inhibition refers to the relative decrease from the control value, in per cent. Usually IC50 stands for the concentration that inhibits the measured activity by half. Turning to `Nc1nc2[nH]cc(CCCCc3ccc(C(=O)N[C@@H](CCC(=O)O)C(=O)O)cc3)c2c(=O)[nH]1`, in assay [1], the inhibition result is “Active”. In addition, the half-inhibitory concentration (IC50) in [2] was > 1000 nM; in assay [3], 56.6 nM; in the assay with KB [7], 700 nM; with KB [10], 12.7 nM; in assay [12], 29.7 nM; in the assay with R2, 840 nM. The Activity in the assay on KB [4] is on record as 33.8%; with KB [6], 12.9%; in the assay with KB [11] it was 48.2%; in the assay on KB [16] it was 2.3%; in the assay with KB [17], 26.7%. Also, the result with KB [5] and with KB [9] was Active. The values for the inhibition (in assay [8]; with KB [13]) were > 90% and “Dose-dependent effect”, respectively. In addition, the viability at 1 µM in the assay on KB [14] was found to be 39%. For the same compound, the outcome in the assay on KB [15] was inactive.
